From ChEMBL document CHEMBL4152228, “Structural-based design, synthesis, and antitumor activity of novel alloxazine analogues with potential selective kinase inhibition” (Eur J Med Chem, 2018)
pIC50: −log10 of the molar value.

Assays:
[1] = system: HCT-116; assay: Antiproliferative activity against human HCT116 cells after 72 hrs by MTT assay; format: functional, cell-based; conditions: HCT-116, 72 h
How it was run: (§1)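 MTT viability assay. Cells grown in RPMI-1640 with 10% heat-inactivated FBS, L-glutamine and 1% penicillin/streptomycin, used within 20 passages. Seeded at 5×10^3 cells/well, left overnight at 37 °C, then exposed to final concentrations of 0.005–50 µM (0.1% DMSO) for up to 72 h. MTT added for 3 h, formazan dissolved in DMSO, absorbance read at 550 nm. IC50 derived relative to untreated controls.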

[2] = system: A2780; assay: Antiproliferative activity against human A2780 cells after 72 hrs by MTT assay; format: functional, cell-based; conditions: A2780, 72 h; how it was run: as §1
[3] = system: MCF7; assay: Antiproliferative activity against human MCF7 cells after 72 hrs by MTT assay; format: functional, cell-based; conditions: MCF7, 72 h; how it was run: as §1
[4] = Antiproliferative activity against human WM793B cells after 72 hrs by MTT assay; format: functional, cell-based; how it was run: as §1
[5] = system: K562; assay: Antiproliferative activity against human K562 cells after 72 hrs by MTT assay; format: functional, cell-based; conditions: K562, 72 h
[6] = target: Calcium/calmodulin-dependent protein kinase type 1 (Homo sapiens) (UniProt Q14012); assay: Inhibition of CAMK1 (unknown origin) at 10 uM by [33P]-ATP radiometric assay
Chain of Calcium/calmodulin-dependent protein kinase type 1 (Homo sapiens) (Q14012 whole entry, looked up): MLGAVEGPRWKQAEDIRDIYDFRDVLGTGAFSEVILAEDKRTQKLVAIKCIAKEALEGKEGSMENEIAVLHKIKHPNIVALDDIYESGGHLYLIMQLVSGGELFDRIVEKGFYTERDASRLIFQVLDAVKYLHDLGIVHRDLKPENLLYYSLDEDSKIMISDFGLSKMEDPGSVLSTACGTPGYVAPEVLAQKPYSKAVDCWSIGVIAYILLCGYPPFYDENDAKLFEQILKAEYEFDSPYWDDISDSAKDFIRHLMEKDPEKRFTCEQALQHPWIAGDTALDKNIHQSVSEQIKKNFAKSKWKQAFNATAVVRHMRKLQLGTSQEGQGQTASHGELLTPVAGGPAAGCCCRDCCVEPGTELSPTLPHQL
How it was run: (§2)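 Radiometric kinase profiling: purified recombinant kinase (~10–50 nM final) with substrate, assay buffer and compound at 10 µM (control 10% DMSO). Started with 33P-ATP (50 µM stock, 0.8 µCi), run 30 min at ambient temperature, then spotted onto P81 phosphocellulose and washed in 1% phosphoric acid. Scintillation counted, no-substrate blank subtracted, single measurement, result given as % change versus control.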

[7] = target: Calcium/calmodulin-dependent protein kinase type II subunit alpha (Homo sapiens) (UniProt Q9UQM7); assay: Inhibition of CAMK2-alpha (unknown origin) at 10 uM by [33P]-ATP radiometric assay; how it was run: as §2
Chain of Calcium/calmodulin-dependent protein kinase type II subunit alpha (Homo sapiens) (Q9UQM7 whole entry): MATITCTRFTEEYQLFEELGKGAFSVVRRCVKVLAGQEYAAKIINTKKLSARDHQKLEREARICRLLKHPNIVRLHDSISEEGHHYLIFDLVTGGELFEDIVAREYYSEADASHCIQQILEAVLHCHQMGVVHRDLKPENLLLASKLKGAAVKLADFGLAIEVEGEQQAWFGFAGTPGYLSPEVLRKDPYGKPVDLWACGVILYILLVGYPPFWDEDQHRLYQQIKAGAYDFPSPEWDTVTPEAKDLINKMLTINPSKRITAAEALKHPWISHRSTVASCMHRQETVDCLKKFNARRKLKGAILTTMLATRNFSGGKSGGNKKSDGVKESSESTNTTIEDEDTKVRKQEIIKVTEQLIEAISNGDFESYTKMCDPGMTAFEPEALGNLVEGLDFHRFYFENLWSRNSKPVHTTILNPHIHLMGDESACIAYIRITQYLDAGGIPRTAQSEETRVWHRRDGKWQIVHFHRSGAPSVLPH

[8] = target: Mast/stem cell growth factor receptor Kit (Homo sapiens) (UniProt P10721); assay: Inhibition of c-KIT (unknown origin) at 10 uM by [33P]-ATP radiometric assay
Chain of Mast/stem cell growth factor receptor Kit (Homo sapiens) (P10721 whole entry): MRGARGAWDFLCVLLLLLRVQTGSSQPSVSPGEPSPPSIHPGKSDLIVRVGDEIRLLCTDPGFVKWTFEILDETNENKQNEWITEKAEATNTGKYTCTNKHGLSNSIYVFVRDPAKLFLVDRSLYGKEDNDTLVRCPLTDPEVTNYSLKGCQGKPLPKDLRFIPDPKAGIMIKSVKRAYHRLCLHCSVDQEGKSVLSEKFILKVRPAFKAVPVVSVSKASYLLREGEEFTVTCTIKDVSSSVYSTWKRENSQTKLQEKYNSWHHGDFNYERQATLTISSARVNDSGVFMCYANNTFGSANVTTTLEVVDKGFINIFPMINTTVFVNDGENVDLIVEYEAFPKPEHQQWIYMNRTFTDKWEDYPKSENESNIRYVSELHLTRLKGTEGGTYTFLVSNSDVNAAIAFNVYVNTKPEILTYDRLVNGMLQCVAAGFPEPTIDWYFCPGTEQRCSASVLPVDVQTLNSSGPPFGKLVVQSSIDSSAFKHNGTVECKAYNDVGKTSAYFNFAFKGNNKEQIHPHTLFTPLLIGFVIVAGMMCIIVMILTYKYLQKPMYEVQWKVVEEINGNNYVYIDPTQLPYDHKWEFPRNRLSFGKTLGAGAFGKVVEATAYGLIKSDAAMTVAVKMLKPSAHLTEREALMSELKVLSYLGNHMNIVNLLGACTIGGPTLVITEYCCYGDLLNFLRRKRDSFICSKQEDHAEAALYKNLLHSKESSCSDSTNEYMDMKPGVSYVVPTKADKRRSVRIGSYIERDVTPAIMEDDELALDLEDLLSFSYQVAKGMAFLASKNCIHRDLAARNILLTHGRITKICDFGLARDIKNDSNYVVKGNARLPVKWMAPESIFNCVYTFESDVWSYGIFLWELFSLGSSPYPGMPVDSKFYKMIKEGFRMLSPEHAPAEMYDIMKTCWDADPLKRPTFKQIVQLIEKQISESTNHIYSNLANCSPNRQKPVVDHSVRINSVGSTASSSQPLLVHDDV
How it was run: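 Radiometric kinase profiling: purified recombinant kinase (~10–50 nM final) with substrate, assay buffer and compound at 10 µM (control 10% DMSO). Started with 33P-ATP (50 µM stock, 0.8 µCi), run 30 min at ambient temperature, then spotted onto P81 phosphocellulose and washed in 1% phosphoric acid.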

[9] = target: Protein kinase C beta type (Homo sapiens) (UniProt P05771); assay: Inhibition of PCK-beta2 (unknown origin) at 10 uM by [33P]-ATP radiometric assay; how it was run: as §2
Chain of Protein kinase C beta type (Homo sapiens) (P05771 2-671 limits assumed): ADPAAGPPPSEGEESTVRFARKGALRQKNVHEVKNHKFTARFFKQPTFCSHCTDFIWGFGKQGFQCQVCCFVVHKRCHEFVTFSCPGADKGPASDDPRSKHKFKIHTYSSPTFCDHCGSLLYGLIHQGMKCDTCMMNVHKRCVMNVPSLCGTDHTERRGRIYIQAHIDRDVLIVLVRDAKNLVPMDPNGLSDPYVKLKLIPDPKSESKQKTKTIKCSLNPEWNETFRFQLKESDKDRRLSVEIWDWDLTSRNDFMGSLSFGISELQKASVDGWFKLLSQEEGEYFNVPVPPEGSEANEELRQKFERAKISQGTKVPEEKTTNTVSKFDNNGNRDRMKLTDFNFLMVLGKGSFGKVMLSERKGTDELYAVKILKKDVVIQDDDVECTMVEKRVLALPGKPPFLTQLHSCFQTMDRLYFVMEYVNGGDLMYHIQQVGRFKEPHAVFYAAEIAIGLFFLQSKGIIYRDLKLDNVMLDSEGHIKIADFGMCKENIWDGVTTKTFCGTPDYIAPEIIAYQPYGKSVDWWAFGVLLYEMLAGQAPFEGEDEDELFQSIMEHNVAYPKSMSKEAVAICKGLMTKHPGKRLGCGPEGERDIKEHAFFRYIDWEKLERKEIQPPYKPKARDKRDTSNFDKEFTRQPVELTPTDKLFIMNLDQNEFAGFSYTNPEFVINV

[10] = target: Mitogen-activated protein kinase 8 (Homo sapiens) (UniProt P45983); assay: Inhibition of JNK1 (unknown origin) at 10 uM by [33P]-ATP radiometric assay; how it was run: as §2
Chain of Mitogen-activated protein kinase 8 (Homo sapiens) (P45983 whole entry): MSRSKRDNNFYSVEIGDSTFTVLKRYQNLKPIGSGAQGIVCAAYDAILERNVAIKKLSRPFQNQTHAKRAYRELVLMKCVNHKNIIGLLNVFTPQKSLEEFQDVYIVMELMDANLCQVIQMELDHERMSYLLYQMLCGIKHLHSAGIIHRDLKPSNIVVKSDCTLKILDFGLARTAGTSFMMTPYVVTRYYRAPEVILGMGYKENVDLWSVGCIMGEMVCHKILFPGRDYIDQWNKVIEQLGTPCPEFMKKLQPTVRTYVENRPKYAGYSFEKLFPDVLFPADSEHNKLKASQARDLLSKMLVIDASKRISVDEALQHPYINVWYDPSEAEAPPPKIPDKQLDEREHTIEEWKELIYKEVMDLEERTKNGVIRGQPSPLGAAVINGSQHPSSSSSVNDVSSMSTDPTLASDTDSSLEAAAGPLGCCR

[11] = target: Fibroblast growth factor receptor 1 (Homo sapiens) (UniProt P11362); assay: Inhibition of FGFR1 (unknown origin) at 10 uM by [33P]-ATP radiometric assay; how it was run: as §2
[12] = target: Receptor tyrosine-protein kinase erbB-2 (Homo sapiens) (UniProt P04626); assay: Inhibition of HER2 (unknown origin) at 10 uM by [33P]-ATP radiometric assay; how it was run: as §2
Chain of Receptor tyrosine-protein kinase erbB-2 (Homo sapiens) (P04626 whole entry): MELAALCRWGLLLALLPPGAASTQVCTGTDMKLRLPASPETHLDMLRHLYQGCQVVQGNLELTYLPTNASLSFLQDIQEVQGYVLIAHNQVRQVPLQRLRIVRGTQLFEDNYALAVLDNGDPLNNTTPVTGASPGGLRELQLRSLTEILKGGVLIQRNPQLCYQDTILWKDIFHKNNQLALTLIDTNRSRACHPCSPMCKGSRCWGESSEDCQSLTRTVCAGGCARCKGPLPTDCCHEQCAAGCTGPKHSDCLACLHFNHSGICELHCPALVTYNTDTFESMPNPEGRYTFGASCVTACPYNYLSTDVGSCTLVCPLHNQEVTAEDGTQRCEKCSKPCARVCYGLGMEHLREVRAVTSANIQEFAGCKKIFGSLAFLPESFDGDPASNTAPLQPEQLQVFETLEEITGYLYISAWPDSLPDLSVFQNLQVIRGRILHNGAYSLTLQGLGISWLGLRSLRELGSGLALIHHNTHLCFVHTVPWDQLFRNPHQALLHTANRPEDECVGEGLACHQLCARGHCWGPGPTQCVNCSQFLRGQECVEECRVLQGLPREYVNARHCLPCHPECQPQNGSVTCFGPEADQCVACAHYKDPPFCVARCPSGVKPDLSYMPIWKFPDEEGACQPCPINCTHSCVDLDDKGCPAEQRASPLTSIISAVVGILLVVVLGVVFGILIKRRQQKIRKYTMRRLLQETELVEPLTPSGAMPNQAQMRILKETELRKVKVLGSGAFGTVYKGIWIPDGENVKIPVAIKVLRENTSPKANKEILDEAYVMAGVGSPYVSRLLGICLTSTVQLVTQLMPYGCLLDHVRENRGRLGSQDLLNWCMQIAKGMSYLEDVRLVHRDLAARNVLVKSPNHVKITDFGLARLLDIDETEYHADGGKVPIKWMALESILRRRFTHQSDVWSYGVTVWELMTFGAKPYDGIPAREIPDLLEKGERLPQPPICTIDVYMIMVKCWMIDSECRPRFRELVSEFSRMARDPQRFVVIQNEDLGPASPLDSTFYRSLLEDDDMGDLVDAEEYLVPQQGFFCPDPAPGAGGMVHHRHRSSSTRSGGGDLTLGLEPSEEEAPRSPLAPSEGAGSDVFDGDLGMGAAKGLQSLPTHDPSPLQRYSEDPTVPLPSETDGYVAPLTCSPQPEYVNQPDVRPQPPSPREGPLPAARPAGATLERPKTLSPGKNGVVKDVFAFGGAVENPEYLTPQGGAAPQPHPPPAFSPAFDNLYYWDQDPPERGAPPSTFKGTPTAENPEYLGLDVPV

[13] = target: Mitogen-activated protein kinase 3 (Homo sapiens) (UniProt P27361); assay: Inhibition of ERK1 (unknown origin) at 10 uM by [33P]-ATP radiometric assay; how it was run: as §2
Chain of Mitogen-activated protein kinase 3 (Homo sapiens) (P27361 whole entry): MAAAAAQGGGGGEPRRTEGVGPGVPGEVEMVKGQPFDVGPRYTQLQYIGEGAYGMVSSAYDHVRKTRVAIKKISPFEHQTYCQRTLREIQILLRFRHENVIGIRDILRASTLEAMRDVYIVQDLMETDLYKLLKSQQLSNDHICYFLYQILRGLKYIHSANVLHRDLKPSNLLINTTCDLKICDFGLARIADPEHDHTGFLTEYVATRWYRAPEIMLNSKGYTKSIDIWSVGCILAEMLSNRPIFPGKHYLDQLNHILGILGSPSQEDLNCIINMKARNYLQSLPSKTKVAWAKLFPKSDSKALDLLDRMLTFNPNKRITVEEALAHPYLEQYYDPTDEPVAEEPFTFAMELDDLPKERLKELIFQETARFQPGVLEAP

[14] = target: Epidermal growth factor receptor (Homo sapiens) (UniProt P00533); assay: Inhibition of EGFR (unknown origin) at 10 uM by [33P]-ATP radiometric assay; how it was run: as §2
[15] = target: Hepatocyte growth factor receptor (Homo sapiens) (UniProt P08581); assay: Inhibition of MET (unknown origin) at 10 uM by [33P]-ATP radiometric assay; how it was run: as §2
[16] = target: Cyclin-dependent kinase 16 (Homo sapiens) (UniProt Q00536); assay: Inhibition of CDK16 (unknown origin) at 10 uM by [33P]-ATP radiometric assay; how it was run: as §2
Chain of Cyclin-dependent kinase 16 (Homo sapiens) (Q00536 whole entry): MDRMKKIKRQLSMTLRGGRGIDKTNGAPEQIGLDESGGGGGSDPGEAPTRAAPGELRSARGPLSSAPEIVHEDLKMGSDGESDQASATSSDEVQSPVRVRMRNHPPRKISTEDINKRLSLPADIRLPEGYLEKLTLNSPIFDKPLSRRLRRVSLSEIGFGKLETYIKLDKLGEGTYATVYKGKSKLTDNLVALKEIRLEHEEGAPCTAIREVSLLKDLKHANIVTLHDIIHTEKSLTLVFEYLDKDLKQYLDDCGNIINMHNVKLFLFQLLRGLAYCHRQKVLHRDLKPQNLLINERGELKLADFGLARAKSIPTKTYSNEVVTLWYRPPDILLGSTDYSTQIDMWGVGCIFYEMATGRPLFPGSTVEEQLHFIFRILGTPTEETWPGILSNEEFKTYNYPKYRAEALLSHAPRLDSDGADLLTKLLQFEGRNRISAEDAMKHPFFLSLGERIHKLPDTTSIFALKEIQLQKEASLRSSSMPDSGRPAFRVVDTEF

[17] = system: MCF7; assay: Induction of apoptosis in human MCF7 cells assessed as increase of early apoptotic cells at 1 to 10 uM after 72 hrs by annexin V-FITC/propidium iodide staining-based flow cytometric method relative to control; format: functional
How it was run: (§3)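 MCF-7 cells treated 72 h at final 1, 5, 10 µM, then annexin V-FITC/PI stained in pH 7.4 HEPES binding buffer and analysed by flow cytometry. Early or late apoptotic cell fraction expressed as percent change versus vehicle control: (sample − control)/control × 100. Triplicates.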

[18] = system: MCF7; assay: Induction of apoptosis in human MCF7 cells assessed as late apoptotic cells at 1 uM after 72 hrs by annexin V-FITC/propidium iodide staining-based flow cytometric method (reference value: 2.6%); format: functional
[19] = system: MCF7; assay: Induction of apoptosis in human MCF7 cells assessed as viable cells at 1 uM after 72 hrs by annexin V-FITC/propidium iodide staining-based flow cytometric method (reference value: 76%); format: functional; conditions: MCF7, 72 h, read-out: Activity
[20] = system: MCF7; assay: Induction of apoptosis in human MCF7 cells assessed as late apoptotic cells at 10 uM after 72 hrs by annexin V-FITC/propidium iodide staining-based flow cytometric method (reference value: 2.6%); format: functional
[21] = system: MCF7; assay: Induction of apoptosis in human MCF7 cells assessed as early apoptotic cells at 1 uM after 72 hrs by annexin V-FITC/propidium iodide staining-based flow cytometric method (reference value: 9%); format: functional
[22] = system: MCF7; assay: Induction of apoptosis in human MCF7 cells assessed as necrotic cells at 1 uM after 72 hrs by annexin V-FITC/propidium iodide staining-based flow cytometric method (reference value: 12.6%); format: functional
[23] = system: MCF7; assay: Induction of apoptosis in human MCF7 cells assessed as increase of early apoptotic cells after 72 hrs by annexin V-FITC/propidium iodide staining-based flow cytometric method; format: functional, cell-based; how it was run: as §3
[24] = system: MCF7; assay: Induction of apoptosis in human MCF7 cells assessed as early apoptotic cells at 10 uM after 72 hrs by annexin V-FITC/propidium iodide staining-based flow cytometric method (reference value: 9%); format: functional
[25] = system: MCF7; assay: Induction of apoptosis in human MCF7 cells assessed as viable cells at 10 uM after 72 hrs by annexin V-FITC/propidium iodide staining-based flow cytometric method (reference value: 76%); format: functional; conditions: MCF7, 72 h, read-out: Activity
[26] = system: MCF7; assay: Induction of apoptosis in human MCF7 cells assessed as early apoptotic cells at 5 uM after 72 hrs by annexin V-FITC/propidium iodide staining-based flow cytometric method (reference value: 9%); format: functional
[27] = system: MCF7; assay: Induction of apoptosis in human MCF7 cells assessed as viable cells at 5 uM after 72 hrs by annexin V-FITC/propidium iodide staining-based flow cytometric method (reference value: 76%); format: functional; conditions: MCF7, 72 h, read-out: Activity
[28] = system: MCF7; assay: Induction of apoptosis in human MCF7 cells assessed as necrotic cells at 10 uM after 72 hrs by annexin V-FITC/propidium iodide staining-based flow cytometric method (reference value: 12.6%); format: functional
[29] = system: MCF7; assay: Induction of apoptosis in human MCF7 cells assessed as necrotic cells at 5 uM after 72 hrs by annexin V-FITC/propidium iodide staining-based flow cytometric method (reference value: 12.6%); format: functional
[30] = system: MCF7; assay: Induction of apoptosis in human MCF7 cells assessed as late apoptotic cells at 5 uM after 72 hrs by annexin V-FITC/propidium iodide staining-based flow cytometric method (reference value: 2.6%); format: functional

Structure (SMILES)	pIC50 [1]	pIC50 [2]	pIC50 [3]	pIC50 [4]	pIC50 [5]	also measured
CS(=O)(=O)CCNCc1ccc(-c2ccc3ncnc(Nc4ccc(OCc5cccc(F)c5)c(Cl)c4)c3c2)o1 [LAPATINIB]	4.99	4.98	5.17			
COc1ccc(CCN2CCC(Nc3nc4nc5ccc(OC)cc5nc4c(=O)[nH]3)CC2)cc1	6.03	6.05	6.10	4.48	4.76	
CN1CCN(Cc2ccc(CNc3nc4nc5ccc(Cl)cc5cc4c(=O)[nH]3)cc2)CC1	6.14	6.27	6.21	< 4.30	4.57	inhibition [6]: 14%; inhibition [7]: -6%; inhibition [8]: 60%; inhibition [9]: 5%; inhibition [10]: -5%; inhibition [11]: 37%; inhibition [12]: 8%; inhibition [13]: 6%; inhibition [14]: 16%; inhibition [15]: 9%; inhibition [16]: 11%
COc1ccc2nc3nc(NC(C)c4ccccc4)[nH]c(=O)c3nc2c1 (stereo not drawn)	5.24	5.32	5.24	< 4.30	< 4.30	
COc1ccc2nc3nc(NCc4ccc(CN5CCOCC5)cc4)[nH]c(=O)c3cc2c1	5.28	5.54	5.50	4.31	4.64	
O=c1[nH]c(NCc2ccc(CN3CCOCC3)cc2)nc2nc3ccccc3nc12	5.82	5.70	5.83	< 4.30	< 4.30	
COc1ccc2nc3nc(NCc4ccc(CN(C)C)cc4)[nH]c(=O)c3nc2c1	5.89	6.15	6.26	< 4.30	< 4.30	fold change (FC) [17]: 2; Activity [18]: 4.8%; viability at 1 µM [19]: 67.3%; Activity [20]: 12%; Activity [21]: 11.7%; Activity [22]: 16.2%; Activity [23]: Dose-dependent effect; Activity [24]: 22.1%; viability at 10 µM [25]: 60%; Activity [26]: 17%; viability at 5 µM [27]: 67.4%; Activity [28]: 5.9%; Activity [29]: 7.7%; Activity [30]: 7.9%
